These results are taken from ChEMBL document CHEMBL1127615, “5,7-Dimethoxy-3-(4-pyridinyl)quinoline is a potent and selective inhibitor of human vascular beta-type platelet-derived growth factor receptor tyrosine kinase” (J Med Chem, 1994).

Assay [1] can be described thus: Inhibition of vascular smooth muscle cell proliferation by [3H]thymidine incorporation. In kind it is functional. As to conditions: Homo sapiens. The method in brief:
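Primary human vascular smooth muscle cells, serum-starved 48 h, then inhibitor for 2 h, PDGF-BB (10 ng/mL) for 24 h, then [3H]thymidine (0.5 μCi/mL) for 24 h more. Cells were washed with ice-cold 5% TCA, extracted with 0.1 N NaOH (30 min, 25 °C), neutralized and counted. Inhibition is relative to vehicle (≤0.5% DMSO).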
Background: Incorporation of labelled thymidine or its analogues reports DNA synthesis.

Assay [2] has as its target Platelet-derived growth factor receptor (Homo sapiens, UniProt P09619+P16234). Put plainly: Inhibition of Platelet-derived growth factor receptor tyrosine kinase. In kind it is protein-complex assay.
For the next assay, the target named is Protein kinase C (PKC). Briefly: Inhibition of Serine/threonine protein kinases C. In kind it is protein assay, Homo sapiens.
For assay [3], the target named is Receptor tyrosine-protein kinase erbB-2 (Homo sapiens, UniProt P04626). Briefly: Inhibition of erbB2 receptor.
Chain of Receptor tyrosine-protein kinase erbB-2 (P04626 whole entry): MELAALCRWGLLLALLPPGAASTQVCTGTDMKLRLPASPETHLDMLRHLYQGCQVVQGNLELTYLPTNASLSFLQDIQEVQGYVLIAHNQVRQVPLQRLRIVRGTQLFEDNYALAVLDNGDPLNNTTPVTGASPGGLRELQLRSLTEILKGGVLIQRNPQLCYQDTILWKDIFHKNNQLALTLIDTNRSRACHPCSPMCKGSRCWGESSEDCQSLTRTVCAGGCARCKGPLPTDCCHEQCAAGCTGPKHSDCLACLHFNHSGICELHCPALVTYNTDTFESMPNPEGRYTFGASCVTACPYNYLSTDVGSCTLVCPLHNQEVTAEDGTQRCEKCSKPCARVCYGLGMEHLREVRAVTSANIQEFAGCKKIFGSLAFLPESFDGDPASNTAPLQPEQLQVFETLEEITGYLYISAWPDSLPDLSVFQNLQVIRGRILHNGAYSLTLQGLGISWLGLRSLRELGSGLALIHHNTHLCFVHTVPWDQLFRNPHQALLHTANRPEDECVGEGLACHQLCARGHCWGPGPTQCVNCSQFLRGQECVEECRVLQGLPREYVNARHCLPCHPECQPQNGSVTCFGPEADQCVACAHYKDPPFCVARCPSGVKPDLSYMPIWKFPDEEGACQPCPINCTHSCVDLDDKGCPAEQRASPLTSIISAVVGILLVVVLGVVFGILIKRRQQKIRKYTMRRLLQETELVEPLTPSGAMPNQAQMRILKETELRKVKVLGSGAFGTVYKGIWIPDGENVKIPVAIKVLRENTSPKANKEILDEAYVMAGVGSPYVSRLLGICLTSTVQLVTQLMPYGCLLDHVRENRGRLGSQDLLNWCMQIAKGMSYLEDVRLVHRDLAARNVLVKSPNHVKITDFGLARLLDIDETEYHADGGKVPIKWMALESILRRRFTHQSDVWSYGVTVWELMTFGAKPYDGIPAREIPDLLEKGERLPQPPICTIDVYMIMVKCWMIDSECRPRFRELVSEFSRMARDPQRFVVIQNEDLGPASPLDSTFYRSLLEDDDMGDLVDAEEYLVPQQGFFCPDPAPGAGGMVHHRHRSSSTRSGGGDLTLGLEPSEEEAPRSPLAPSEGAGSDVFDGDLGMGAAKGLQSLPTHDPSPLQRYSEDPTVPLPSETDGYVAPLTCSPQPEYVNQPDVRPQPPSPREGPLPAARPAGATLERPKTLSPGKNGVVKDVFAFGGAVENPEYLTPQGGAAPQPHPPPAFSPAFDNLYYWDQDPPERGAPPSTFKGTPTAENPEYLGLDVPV
Assay [4] concerns the target Tyrosine-protein kinase Lck (Homo sapiens, UniProt P06239). Put plainly: Inhibition of p56 lck kinase.

Each structure is given as a SMILES string. pIC50: −log10 of the molar value.

Chain of Tyrosine-protein kinase Lck (P06239 whole entry): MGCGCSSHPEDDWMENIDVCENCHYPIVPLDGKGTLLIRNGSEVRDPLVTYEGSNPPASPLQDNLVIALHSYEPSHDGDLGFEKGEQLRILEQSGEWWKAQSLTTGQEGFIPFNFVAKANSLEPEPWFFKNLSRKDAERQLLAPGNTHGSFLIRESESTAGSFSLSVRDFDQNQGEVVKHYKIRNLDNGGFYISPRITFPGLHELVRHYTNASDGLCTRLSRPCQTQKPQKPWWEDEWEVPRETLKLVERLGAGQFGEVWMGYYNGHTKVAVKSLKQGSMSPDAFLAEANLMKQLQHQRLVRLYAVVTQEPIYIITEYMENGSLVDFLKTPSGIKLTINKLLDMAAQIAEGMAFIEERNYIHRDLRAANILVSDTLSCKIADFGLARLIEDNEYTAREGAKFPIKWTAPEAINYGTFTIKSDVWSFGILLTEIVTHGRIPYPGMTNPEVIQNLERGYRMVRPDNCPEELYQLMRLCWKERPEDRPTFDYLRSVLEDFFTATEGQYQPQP

Consider `COc1cc2ncc(-c3ccncc3)cc2c(OC)c1OC`, for which the pIC50 is 5.46 in assay [1] and 6.40 in assay [2]. The corresponding values for `COc1ccc2cc(-c3ccncc3)cnc2c1` are 5.19 and 6.22. Turning to `Oc1cc(O)c2cc(-c3ccncc3)cnc2c1`, the pIC50 is 5.26 in assay [1] and 5.89 in assay [2].

In turn, `COc1cc(OC)c2cc(-c3ccncc3)cnc2c1` displayed an IC50 at Protein kinase C (PKC) of more than 10 µM. The pIC50 in assay [1] was 6.05; in assay [3], less than 5.00.

In turn, `COc1ccc2ncc(-c3ccncc3)cc2c1` gave a pIC50 in assay [2] of 6.40. As for `COc1ccc2ncc(-c3ccncc3)c(C)c2c1`, the pIC50 in assay [2] was less than 4.30. The same measure, in the same setting: the value for `c1ccc2ncc(-c3ccncc3)cc2c1` was 5.82.

The molecule `Oc1cc2cc(-c3ccncc3)cnc2cc1O` yielded an IC50 on Protein kinase C (PKC) of more than 10 µM. Moreover, the pIC50 in assay [2] is 4.44. As for `Clc1ccc2cc(-c3ccncc3)cnc2c1`, the IC50 against Protein kinase C (PKC) was more than 10 µM. Also, the pIC50 in assay [2] was 6.52.

Consider `Oc1ccc2cc(-c3ccncc3)cnc2c1`, for which the values for the negative logarithm of the IC50 (pIC50) in assay [1] and in assay [2] were less than 5.00 and 5.04, respectively.

As to `COc1cc2cc(-c3ccncc3)cnc2cc1OC`, the IC50 on Protein kinase C (PKC) was more than 10 µM. Besides, the figures for the pIC50 in assay [4], in assay [1] and in assay [3] were less than 5.00, 5.74 and less than 5.00, respectively.

Molecule `COc1ccc2c(C)c(-c3ccncc3)cnc2c1` had a pIC50 in assay [2] of less than 4.30.

In general, pIC50 refers to the negative decadic logarithm of the IC50, by convention in mol/L. Low readings indicate a large IC50, high ones a small IC50. By IC50 is commonly meant the concentration that inhibits the measured activity by half.
